Experimental data: ChEMBL document CHEMBL1806369, “Carbonic anhydrase I and II activation with mono- and dihalogenated histamine derivatives” (Bioorg Med Chem Lett, 2011)

Columns and labels:
[1] = molecular target: Carbonic anhydrase 1 (Homo sapiens) (UniProt P00915); test: Activation of human cytosolic carbonic anhydrase 1 preincubated for 15 mins by stopped-flow CO2 hydration assay
Procedure, shortened: (§1)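 Initial velocity taken from at least six traces of the first 5–10% of reaction per activator, with uncatalyzed rates measured identically and subtracted. Activator stocks 10 mM in distilled-deionized water, diluted with water down to 0.1 nM. Enzyme and activator preincubated 15 min at room temperature before assay.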

[2] = molecular target: Carbonic anhydrase 2 (Homo sapiens) (UniProt P00918); test: Activation of human cytosolic carbonic anhydrase 2 preincubated for 15 mins by stopped-flow CO2 hydration assay; procedure, shortened: as §1

Carbonic anhydrase 1 (Homo sapiens), sequence (P00915 2-261 limits assumed): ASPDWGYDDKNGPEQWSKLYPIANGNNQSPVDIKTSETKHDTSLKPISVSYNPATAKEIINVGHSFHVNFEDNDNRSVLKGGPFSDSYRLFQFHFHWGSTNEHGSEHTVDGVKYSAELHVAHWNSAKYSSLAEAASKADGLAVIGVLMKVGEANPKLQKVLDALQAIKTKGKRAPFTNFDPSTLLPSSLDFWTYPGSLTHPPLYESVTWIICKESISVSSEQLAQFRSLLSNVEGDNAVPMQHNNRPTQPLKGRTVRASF

NCCc1nc[nH]c1Cl
KA [1]: 0.018 µM | KA [2]: 0.032 µM

NCCc1nc(I)[nH]c1I
KA [1]: 0.0009 µM | KA [2]: 0.065 µM

CC(C)(C)OC(=O)NCCc1nc[nH]c1Cl
KA [1]: 16.5 µM | KA [2]: 24.8 µM

NCCc1nc(Cl)[nH]c1Cl
KA [1]: 0.021 µM | KA [2]: 0.115 µM

CC(C)(C)OC(=O)NCCc1nc(I)[nH]c1I
KA [1]: 29.3 µM | KA [2]: 13.6 µM

NCCc1nc[nH]c1Br
KA [1]: 0.012 µM | KA [2]: 0.008 µM

CC(C)(C)OC(=O)NCCc1nc(Br)[nH]c1Br
KA [1]: 7.1 µM | KA [2]: 44.5 µM

CC(C)(C)OC(=O)NCCc1nc(Cl)[nH]c1Cl
KA [1]: 5.4 µM | KA [2]: 50.2 µM

NCCc1nc(Br)[nH]c1Br
KA [1]: 0.015 µM | KA [2]: 0.096 µM

NCCc1nc[nH]c1I
KA [1]: 0.0007 µM | KA [2]: 0.001 µM

CC(C)(C)OC(=O)NCCc1nc[nH]c1Br
KA [1]: 13.3 µM | KA [2]: 28.5 µM

CC(C)(C)OC(=O)NCCc1nc[nH]c1I
KA [1]: 12.1 µM | KA [2]: 36.7 µM
